≈ marks a conversion by molar mass, not a printed value.
Tests used:
Format in all cases: functional
[1] = tested on: Mycobacterium tuberculosis; test: Antimycobacterial activity against replicating Mycobacterium tuberculosis mc2 6220 harboring panCD/lysA deletion mutant by two-fold serial dilution method
In short: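 M. tuberculosis mc26220 in replicating medium supplemented with glycerol (final 0.5%), OADC, casamino acids 0.05%, lysine 240 μg/mL and pantothenate 24 μg/mL. Exposed to 2-fold serially diluted compound from DMSO. OD580 read after 7 days at 20% O2, 5% CO2. Reported as MIC90.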

[2] = tested on: Mycobacterium tuberculosis; test: Antimycobacterial activity against non-replicating Mycobacterium tuberculosis mc2 6220 harboring panCD/lysA deletion mutant incubated for 7 days measured at OD580 = 0.1 by two-fold serial dilution method
In short: (§1)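 M. tuberculosis mc26220 washed twice in PBS-tyloxapol and resuspended in Sauton's-based nonreplicating medium (pH 5.0, butyrate 0.05%, BSA, tyloxapol, lysine, pantothenate, 0.5 mM NaNO2). Incubated at 1% O2, 5% CO2 with 2-fold serially diluted compound from DMSO. After 3 days, diluted 5-fold in fresh replicating medium for outgrowth at 20% O2. Reported as MIC90.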

[3] = tested on: Mycobacterium tuberculosis; test: Antimycobacterial activity against non-replicating Mycobacterium tuberculosis mc2 6220 harboring panCD/lysA deletion mutant incubated for 7 days measured at OD580 = 0.01 by two-fold serial dilution method; in short: as §1

Row | SMILES | MIC90 [1] | MIC90 [2] | MIC90 [3]
1 | COc1ccc(CCC(=O)N[C@@H]2C(=O)N3C(C(=O)OCc4ccccc4)=C(C)CS[C@H]23)cc1 | >100 µg/mL | 0.42 µg/mL (≈ 0.9 µM) | 0.39 µg/mL (≈ 0.836 µM)
2 | CC1=C(C(=O)O)N2C(=O)[C@@H](NC(=O)c3ccc(Cl)cc3)[C@H]2SC1 | >100 µg/mL | >35.28 µg/mL | >35.28 µg/mL
3 | CCCc1noc(C2=C(C)CS[C@@H]3[C@H](NC(=O)c4ccc(Cl)cc4)C(=O)N23)n1 | >100 µg/mL | 2.28 µg/mL (≈ 5.44 µM) | 1.06 µg/mL (≈ 2.53 µM)
4 | CC1=C(c2nc(C)no2)N2C(=O)[C@@H](NC(=O)OCC(Cl)(Cl)Cl)[C@H]2SC1 | >100 µg/mL | 0.92 µg/mL (≈ 2.15 µM) | 0.46 µg/mL (≈ 1.08 µM)
5 | CC1=C(c2nc(C)no2)N2C(=O)[C@@H](NC(=O)Cc3ccc(Cl)cc3)[C@H]2SC1 | >100 µg/mL | 1.13 µg/mL (≈ 2.79 µM) | –
6 | CCCc1noc(C2=C(C)CS[C@@H]3[C@H](NC(=O)COc4ccc(Cl)cc4)C(=O)N23)n1 | >100 µg/mL | 3.87 µg/mL (≈ 8.62 µM) | 1.36 µg/mL (≈ 3.03 µM)
7 | CC1=CS[C@@H]2[C@H](NC(=O)COc3ccccc3)C(=O)N2[C@H]1COS(=O)(=O)c1ccc(Br)cc1 | >83.24 µg/mL | >55.34 µg/mL | >55.34 µg/mL
8 | COc1ccc(OCC(=O)N[C@@H]2C(=O)N3C(C(=O)OCc4ccccc4)=C(C)CS[C@H]23)cc1 | >100 µg/mL | 2.53 µg/mL (≈ 5.4 µM) | 1.54 µg/mL (≈ 3.29 µM)
9 | CCCc1noc(C2=C(C)CS[C@@H]3[C@H](NC(=O)Cc4ccc(OC)cc4)C(=O)N23)n1 | >100 µg/mL | 0.77 µg/mL (≈ 1.8 µM) | –
10 | CCCc1noc(C2=C(C)CS[C@@H]3[C@H](NC(=O)Cc4ccc(C)cc4)C(=O)N23)n1 | >100 µg/mL | 0.64 µg/mL (≈ 1.55 µM) | –
11 | COC(=O)C1=C(C)CS[C@@H]2[C@H](NC(=O)[C@H](N)c3ccccc3)C(=O)N12 | >100 µg/mL | 61.78 µg/mL (≈ 171 µM) | –
12 | CC1=C(C(N)=O)N2C(=O)[C@@H](NC(=O)COc3ccccc3)[C@H]2SC1 | >100 µg/mL | >100 µg/mL | 59.68 µg/mL (≈ 172 µM)
13 | C#CCOC(=O)C1=C(C)CS[C@@H]2[C@H](NC(=O)COc3ccc(Cl)cc3)C(=O)N12 | >100 µg/mL | 3.95 µg/mL (≈ 9.39 µM) | 1.53 µg/mL (≈ 3.64 µM)
14 | COc1ccc(CCC(=O)N[C@@H]2C(=O)N3C(C(=O)OC4CCCC4)=C(C)CS[C@H]23)cc1 | 44.33 µg/mL (≈ 99.7 µM) | 0.96 µg/mL (≈ 2.16 µM) | 0.84 µg/mL (≈ 1.89 µM)
15 | CCCc1noc(C2=C(C)CS[C@@H]3[C@H](NC(=O)Cc4ccccc4)C(=O)N23)n1 | >100 µg/mL | 1.04 µg/mL (≈ 2.61 µM) | –
16 | CC1=C(c2nc(C)no2)N2C(=O)[C@@H](NC(=O)Cc3ccc(C)cc3)[C@H]2SC1 | >100 µg/mL | 1.75 µg/mL (≈ 4.55 µM) | –
17 | CCCCOC(=O)C1=C(C)CS[C@@H]2[C@H](NC(=O)CCc3ccc(Cl)cc3)C(=O)N12 | >100 µg/mL | 1.24 µg/mL (≈ 2.84 µM) | 0.72 µg/mL (≈ 1.65 µM)
18 | CCCc1noc(C2=C(C)CS[C@@H]3[C@H](NC(=O)CCc4ccc(C)cc4)C(=O)N23)n1 | >100 µg/mL | 2.32 µg/mL (≈ 5.44 µM) | 0.98 µg/mL (≈ 2.3 µM)
19 | CCCc1noc(C2=C(C)CS[C@@H]3[C@H](NC(=O)CCc4ccc(F)cc4)C(=O)N23)n1 | >100 µg/mL | 0.91 µg/mL (≈ 2.11 µM) | 0.48 µg/mL (≈ 1.11 µM)
20 | COc1ccc(CCC(=O)N[C@@H]2C(=O)N3C(C(=O)O)=C(C)CS[C@H]23)cc1 | >100 µg/mL | >37.64 µg/mL | >37.64 µg/mL
21 | CCCCOC(=O)C1=C(C)CS[C@@H]2[C@H](NC(=O)CCc3ccc(OC)cc3)C(=O)N12 | >100 µg/mL | 0.26 µg/mL (≈ 0.601 µM) | 0.24 µg/mL (≈ 0.555 µM)
22 | CC1=C(C(=O)OCc2ccccc2)N2C(=O)[C@@H](NC(=O)COc3ccc(Cl)cc3)[C@H]2SC1 | >100 µg/mL | 8.07 µg/mL (≈ 17.1 µM) | 0.87 µg/mL (≈ 1.84 µM)
23 | CC1=C(c2nc(C)no2)N2C(=O)[C@@H](NC(=O)Cc3ccccc3)[C@H]2SC1 | >100 µg/mL | 1.61 µg/mL (≈ 4.35 µM) | –
24 | CCCOC(=O)C1=C(C)CS[C@@H]2[C@H](NC(=O)CCc3ccccc3)C(=O)N12 | 53.64 µg/mL (≈ 138 µM) | 1.24 µg/mL (≈ 3.19 µM) | 0.6 µg/mL (≈ 1.54 µM)
25 | CC(=O)OCC1=C(C(=O)O)N2C(=O)[C@@H](NC(=O)Cc3cccs3)[C@H]2SC1 [CEPHALOTHIN] | >100 µg/mL | >100 µg/mL | 95.53 µg/mL (≈ 241 µM)
26 | COc1ccc(CC(=O)N[C@@H]2C(=O)N3C(c4nc(C)no4)=C(C)CS[C@H]23)cc1 | >100 µg/mL | 3.25 µg/mL (≈ 8.12 µM) | –

Row | SMILES | MIC90 [1] | MIC90 [2] | MIC90 [3]
27 | CC1=C(C(=O)O/N=C(\C)N)N2C(=O)[C@@H](NC(=O)COc3ccccc3)[C@H]2SC1 | >100 µg/mL | 8.12 µg/mL (≈ 20.1 µM) | 5.6 µg/mL (≈ 13.8 µM)
28 | COC(=O)C1=C(C)CS[C@@H]2[C@H](NC(=O)[C@H](NC(=O)OC(C)(C)C)c3ccccc3)C(=O)N12 | >100 µg/mL | 18.07 µg/mL (≈ 39.2 µM) | 16.51 µg/mL (≈ 35.8 µM)
29 | CCCCOC(=O)C1=C(C)CS[C@@H]2[C@H](NC(=O)COc3ccc(OC)cc3)C(=O)N12 | >100 µg/mL | 1.12 µg/mL (≈ 2.58 µM) | 0.71 µg/mL (≈ 1.63 µM)
30 | CC1=C(c2nc(C)no2)N2C(=O)[C@@H](NC(=O)OCC(C)(C)C)[C@H]2SC1 | >100 µg/mL | 1.03 µg/mL (≈ 2.81 µM) | –
31 | CCCCOC(=O)C1C(C)=CS[C@@H]2[C@H](NC(=O)COc3ccccc3)C(=O)N12 (stereo partly drawn) | >100 µg/mL | 1.28 µg/mL (≈ 3.16 µM) | 0.79 µg/mL (≈ 1.95 µM)
32 | CC1=C(c2nc(C)no2)N2C(=O)[C@@H](NC(=O)OC(C)(C)C)[C@H]2SC1 | >100 µg/mL | 9.16 µg/mL (≈ 26 µM) | 5.3 µg/mL (≈ 15 µM)
33 | CC1=C(c2nc(C)no2)N2C(=O)[C@@H](NC(=O)COc3ccccc3)[C@H]2SC1 | >100 µg/mL | 1.85 µg/mL (≈ 4.79 µM) | 0.88 µg/mL (≈ 2.28 µM)
34 | CCCN(O)C(=O)C1=C(C)CS[C@@H]2[C@H](NC(=O)COc3ccccc3)C(=O)N12 | >100 µg/mL | >40.55 µg/mL | >40.55 µg/mL
35 | CC1=C(C(=O)O)N2C(=O)[C@@H](NC(=O)Cc3ccc(Cl)cc3)[C@H]2SC1 | 81.38 µg/mL (≈ 222 µM) | >36.68 µg/mL | >36.68 µg/mL
36 | CCCCOc1ccc(CCC(=O)N[C@@H]2C(=O)N3C(c4nc(CCC)no4)=C(C)CS[C@H]23)cc1 | >100 µg/mL | 0.76 µg/mL (≈ 1.57 µM) | 0.47 µg/mL (≈ 0.97 µM)
37 | CCOC(=O)C1=C(C)CS[C@@H]2[C@H](NC(=O)COc3ccc(OC)cc3)C(=O)N12 | 47.1 µg/mL (≈ 116 µM) | 0.89 µg/mL (≈ 2.19 µM) | 0.53 µg/mL (≈ 1.3 µM)
38 | C#CCNC(=O)C1=C(C)CS[C@@H]2[C@H](NC(=O)COc3ccccc3)C(=O)N12 | >100 µg/mL | >38.54 µg/mL | >38.54 µg/mL
39 | CC1=C(C(=O)O)N2C(=O)[C@@H](NC(=O)COc3ccccc3)[C@H]2SC1 | >100 µg/mL | >34.84 µg/mL | >34.84 µg/mL
40 | CCSC(=O)N[C@@H]1C(=O)N2C(c3nc(C)no3)=C(C)CS[C@H]12 | >100 µg/mL | 1.84 µg/mL (≈ 5.4 µM) | –
41 | CC1=C(c2nc(C)no2)N2C(=O)[C@@H](NC(=O)Cc3ccc(Cl)c(Cl)c3)[C@H]2SC1 | >100 µg/mL | 0.28 µg/mL (≈ 0.637 µM) | –
42 | CCCOC(=O)C1=C(C)CS[C@@H]2[C@H](NC(=O)COc3ccc(OC)cc3)C(=O)N12 | >100 µg/mL | 0.81 µg/mL (≈ 1.93 µM) | 0.39 µg/mL (≈ 0.927 µM)
43 | CCCc1noc(C2=C(C)CS[C@@H]3[C@H](NC(=O)CCc4ccc(Cl)cc4)C(=O)N23)n1 | >100 µg/mL | – | –
44 | CC1=C(c2nc(C)no2)N2C(=O)[C@@H](NC(=O)[C@H](N)c3ccccc3)[C@H]2SC1 | >100 µg/mL | 44.05 µg/mL (≈ 114 µM) | –
45 | CNC(=O)C1=C(C)CS[C@@H]2[C@H](NC(=O)COc3ccccc3)C(=O)N12 | >100 µg/mL | >36.14 µg/mL | >36.14 µg/mL
46 | COC[C@H]1C(C)=CS[C@@H]2[C@H](NC(=O)COc3ccccc3)C(=O)N21 | >87.82 µg/mL | >34.84 µg/mL | >34.84 µg/mL
47 | COC(=O)C1=C(C)CS[C@@H]2[C@H](NC(=O)COc3ccc(OC)cc3)C(=O)N12 | >100 µg/mL | 4.28 µg/mL (≈ 10.9 µM) | 2.01 µg/mL (≈ 5.12 µM)
48 | COC(=O)C1=C(C)CS[C@@H]2[C@H](NC(=O)COc3ccc(Cl)cc3)C(=O)N12 | >100 µg/mL | 1.25 µg/mL (≈ 3.15 µM) | 0.95 µg/mL (≈ 2.39 µM)
49 | CCOC(=O)C1=C(C)CS[C@@H]2[C@H](NC(=O)COc3ccc(Cl)cc3)C(=O)N12 | >100 µg/mL | 2.38 µg/mL (≈ 5.79 µM) | 1.07 µg/mL (≈ 2.6 µM)
50 | CCCOC(=O)C1C(C)=CS[C@@H]2[C@H](NC(=O)CCc3ccc(OC)cc3)C(=O)N12 (stereo partly drawn) | 49.5 µg/mL (≈ 118 µM) | <0.23 µg/mL | 0.21 µg/mL (≈ 0.502 µM)
51 | CCCOC(=O)C1=C(C)CS[C@@H]2[C@H](NC(=O)[C@H](N)c3ccccc3)C(=O)N12 | >100 µg/mL | 15.46 µg/mL (≈ 39.7 µM) | –

Source: ChEMBL document CHEMBL4425095, “Novel Cephalosporins Selectively Active on Nonreplicating Mycobacterium tuberculosis” (J Med Chem, 2016)
